Assay results of several laboratories.
Each line is one published result; the experiments were not run side by side.
Target: Serine/threonine-protein kinase Nek9 (NEK9, Homo sapiens, UniProt Q8TD19)
One construct used (Q8TD19 1-979): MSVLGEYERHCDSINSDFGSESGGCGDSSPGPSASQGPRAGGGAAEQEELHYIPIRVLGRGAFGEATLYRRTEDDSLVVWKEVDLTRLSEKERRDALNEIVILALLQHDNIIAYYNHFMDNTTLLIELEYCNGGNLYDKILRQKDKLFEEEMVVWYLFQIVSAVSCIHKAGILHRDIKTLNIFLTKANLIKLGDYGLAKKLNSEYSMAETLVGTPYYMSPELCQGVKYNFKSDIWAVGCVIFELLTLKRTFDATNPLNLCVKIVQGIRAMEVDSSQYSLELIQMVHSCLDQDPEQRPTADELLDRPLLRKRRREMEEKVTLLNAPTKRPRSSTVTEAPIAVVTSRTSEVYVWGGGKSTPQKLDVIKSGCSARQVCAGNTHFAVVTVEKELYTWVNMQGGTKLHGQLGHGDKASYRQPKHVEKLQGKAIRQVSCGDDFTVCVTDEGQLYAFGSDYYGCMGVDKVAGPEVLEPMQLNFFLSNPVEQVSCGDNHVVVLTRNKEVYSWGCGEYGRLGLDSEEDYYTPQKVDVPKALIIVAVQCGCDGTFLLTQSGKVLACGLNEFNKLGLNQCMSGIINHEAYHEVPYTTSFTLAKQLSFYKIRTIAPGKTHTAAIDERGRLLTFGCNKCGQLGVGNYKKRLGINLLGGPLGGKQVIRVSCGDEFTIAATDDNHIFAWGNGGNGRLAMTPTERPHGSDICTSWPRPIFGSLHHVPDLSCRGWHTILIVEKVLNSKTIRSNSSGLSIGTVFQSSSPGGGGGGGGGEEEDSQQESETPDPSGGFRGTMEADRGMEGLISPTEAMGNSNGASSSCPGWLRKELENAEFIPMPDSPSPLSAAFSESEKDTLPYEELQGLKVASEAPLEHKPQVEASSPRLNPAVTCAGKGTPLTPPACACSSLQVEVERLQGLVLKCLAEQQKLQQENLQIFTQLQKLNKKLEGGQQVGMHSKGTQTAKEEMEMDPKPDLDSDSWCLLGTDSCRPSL

With O=C(c1ccc(Nc2ncc(Cl)c(-c3ccc(Cl)s3)n2)cc1)N1CCC(N2CCCC2)CC1 the remaining binding was 23% (binding, competition with immobilised ligand; 1 µM).
The remaining binding of CN(C)c1nccc(-c2cnc3ncccn23)n1 is reported as 88% (binding; 1 µM).
With FC(F)(F)Oc1cccc(-c2cnc3ccc(-c4ccncc4)nn23)c1 the remaining binding was 91% (cell-free assay, competition with immobilised ligand; 5 µM).
The remaining binding of COc1ccnn2ncc(-c3ccnc(N(C)C)n3)c12 is reported as 100% (binding; 1 µM).
For COc1cnc(Nc2cccc(S(N)(=O)=O)c2)nc1N1CCN(c2ccccc2)CC1, the remaining binding was 83% (binding, competition with immobilised ligand; 1 µM).
CC1CCCN1c1nccc(-c2cnn3ncccc23)n1 (stereo not shown) has a remaining binding of 100% (binding; 1 µM).
The remaining binding of Nc1ncc2c(n1)-c1c([nH]c3ccc(C#CC4CC4)cc13)CCCC2 is reported as 91% (binding, competition with immobilised ligand; 1 µM).
The remaining binding of N[C@@H]1CCN(c2nccc(-c3cnn4ncccc34)n2)C1 is reported as 100% (binding; 1 µM).
Cc1nc(Cc2cccc(C(F)(F)F)c2)sc1-c1ccc(C(N)=O)nc1 gave a remaining binding of 100% (cell-free assay, competition with immobilised ligand; 1 µM).
The remaining binding of O=C(NCCCN1CCOCC1)c1ccc(Nc2nccc(-c3cc4ccccc4s3)n2)cc1 is reported as 73% (binding, competition with immobilised ligand; 1 µM).
For Cc1c(NC(=O)c2cc(C(N)=O)nc3cc(F)ccc23)c(C(F)(F)F)nn1Cc1ccc(C#N)cc1, the remaining binding was 95% (cell-free assay, competition with immobilised ligand; 1 µM).
With c1cnn2ncc(-c3ccnc(N4CCC45COC5)n3)c2c1 the remaining binding was 82% (binding; 1 µM).
With COc1ccc2cc(OCC3(C(=O)O)CN(C(=O)c4ccc(F)cc4)C3)ccc2c1 the remaining binding was 100% (cell-free assay, competition with immobilised ligand; 1 µM).
The remaining binding of Cc1cnn2ncc(-c3ccnc(N(C)C)n3)c2c1 is reported as 100% (binding; 1 µM).
Cn1nc(C(=O)NCc2ccc(C(=O)O)cc2)cc1-c1ccc2[nH]ccc2c1 gave a remaining binding of 99% (cell-free assay, competition with immobilised ligand; 0.1 µM).
With O=C(Nc1c[nH]nc1C(=O)NC1CCNCC1)c1cc(F)cc(F)c1 the remaining binding was 100% (binding, competition with immobilised ligand; 1 µM).
With CCCOc1ccc([C@H]2[C@H](C(=O)O)[C@@H](c3ccc4c(c3)OCO4)CN2CC(=O)Nc2c(CC)cccc2CC)cc1 the remaining binding was 95% (cell-free assay, competition with immobilised ligand; 1 µM).
For COc1ncc2cc3ccccc3nc2c1C#N, the remaining binding was 95% (cell-free assay, competition with immobilised ligand; 5 µM).
For Cc1cc(NC(=O)c2cccc(S(F)(F)(F)(F)F)c2)cc(-n2ccn3nc(-c4cccnc4)cc23)c1, the remaining binding was 100% (cell-free assay, competition with immobilised ligand; 1 µM).
O=C(c1ccc(Nc2ncc(Cl)c(-c3cc4ccccc4s3)n2)cc1)N1CCC(N2CCCC2)CC1 has a remaining binding of 33% (binding, competition with immobilised ligand; 1 µM).
Cc1c(C(=O)O)cc(-c2ccc(C3CCNCC3)cc2)c2ccc(-c3ccc(C(F)(F)F)cc3)cc12 gave a remaining binding of 100% (binding, competition with immobilised ligand; 1 µM).
C[C@@H]1CCN(c2nccc(-c3cnn4ncccc34)n2)C1 has a remaining binding of 81% (binding; 1 µM).
